According to BindingDB's records for doi:10.1021/jm960153q (Rhône-Poulenc Rorer, 1996):

Tests used:
[1] = Concentration at which one-half of the maximum Low density lipoprotein receptor is upregulated in HepG2 cells
[2] = molecular target: Low-density lipoprotein receptor (Homo sapiens, UniProt P01130); test: Concentration at which one-half the maximum Low density lipoprotein receptor up-regulation is observed in HepG2 cells
Summary of the method: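 HepG2 cells in 96-well plates at 10 000 cells/well, grown 3 days to 80% confluence. Compounds added in DMEM with 1% BSA for 24 h at several concentrations. Formaldehyde-fixed cells probed with MAC-C7 (0.5 µg/mL, 60 min, 4 °C), then alkaline phosphatase-linked anti-mouse IgG, then fluorogenic substrate. EC50 is the concentration giving half-maximal upregulation, determined only when upregulation at 3 µM exceeded 40%. Five replicates.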

Chain of Low-density lipoprotein receptor (P01130 whole entry): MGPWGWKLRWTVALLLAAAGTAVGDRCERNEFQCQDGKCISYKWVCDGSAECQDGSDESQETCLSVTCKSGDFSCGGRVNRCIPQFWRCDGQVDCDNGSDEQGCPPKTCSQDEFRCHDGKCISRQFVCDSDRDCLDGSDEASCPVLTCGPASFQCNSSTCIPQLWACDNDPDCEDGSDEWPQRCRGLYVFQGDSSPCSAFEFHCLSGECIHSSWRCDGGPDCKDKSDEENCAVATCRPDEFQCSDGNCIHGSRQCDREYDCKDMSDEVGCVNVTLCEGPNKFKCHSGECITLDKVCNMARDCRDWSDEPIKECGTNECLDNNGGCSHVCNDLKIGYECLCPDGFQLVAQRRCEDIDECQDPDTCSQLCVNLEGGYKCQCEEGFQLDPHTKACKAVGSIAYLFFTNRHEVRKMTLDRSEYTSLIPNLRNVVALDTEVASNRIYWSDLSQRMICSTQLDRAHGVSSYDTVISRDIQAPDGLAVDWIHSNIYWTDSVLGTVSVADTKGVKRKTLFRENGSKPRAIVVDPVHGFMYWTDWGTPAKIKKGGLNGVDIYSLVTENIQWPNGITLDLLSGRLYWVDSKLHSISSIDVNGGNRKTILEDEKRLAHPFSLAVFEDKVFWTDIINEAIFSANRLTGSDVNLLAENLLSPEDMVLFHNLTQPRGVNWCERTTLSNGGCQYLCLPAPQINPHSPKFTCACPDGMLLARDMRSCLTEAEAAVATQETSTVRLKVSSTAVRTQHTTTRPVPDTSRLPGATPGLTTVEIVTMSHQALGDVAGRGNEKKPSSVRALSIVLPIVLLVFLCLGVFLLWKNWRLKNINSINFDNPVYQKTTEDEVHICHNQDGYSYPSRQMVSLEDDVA

| Structure (SMILES) | EC50 [1] | EC50 [2] |
| --- | --- | --- |
| Cc1ccc(NC(=O)CCC2CCCCC2)cc1-c1nc2ccc(O)cc2[nH]1 [3-Cyclohexyl-N-[3-(5-hydroxy-1H-benzoimidazol-2-yl)-4-methyl-phenyl]-propionamide] | 700 nM | – |
| Cc1ccc2nc(-c3cc(NC(=O)CCC4CCCCC4)ccc3C)[nH]c2c1 [3-Cyclohexyl-N-[4-methyl-3-(5-methyl-1H-benzoimidazol-2-yl)-phenyl]-propionamide] | 1300 nM | – |
| Cc1ccc(NC(=O)CCC2CCCCC2)cc1NC(=O)c1ccc(N)cc1 [4-Amino-N-[5-(3-cyclohexyl-propionylamino)-2-methyl-phenyl]-benzamide] | 3800 nM | – |
| Cc1ccc(NC(=O)CCC2CCCCC2)cc1C(=O)Nc1ccc(O)cc1 [5-(3-Cyclohexyl-propionylamino)-N-(4-hydroxy-phenyl)-2-methyl-benzamide] | 7000 nM | – |
| CC(=O)Oc1ccc(C(=O)Nc2cc(NC(=O)CCC3CCCCC3)ccc2C)cc1 [Acetic acid 4-[5-(3-cyclohexyl-propionylamino)-2-methyl-phenylcarbamoyl]-phenyl ester] | 2500 nM | – |
| Cc1ccc(C(=O)NCCC2CCCCC2)cc1NC(=O)c1ccc(O)cc1 [N-(2-Cyclohexyl-ethyl)-3-(4-hydroxy-benzoylamino)-4-methyl-benzamide] | 2000 nM | – |
| Cc1ccc(NC(=O)CCC2CCCCC2)cc1-c1nc2ccccc2[nH]1 [N-[3-(1H-Benzoimidazol-2-yl)-4-methyl-phenyl]-3-cyclohexyl-propionamide] | 1300 nM | – |
| Cc1ccc(NC(=O)CCC2CCCCC2)cc1/C=C(\C#N)c1ccc2c(c1)OCO2 [N-[3-((Z)-2-Benzo[1,3]dioxol-5-yl-2-cyano-vinyl)-4-methyl-phenyl]-3-cyclohexyl-propionamide] | 700 nM | – |
| Cc1ccc(NC(=O)CCC2CCCCC2)cc1/C=C(\C#N)c1cccnc1 [N-[3-((Z)-2-Cyano-2-pyridin-3-yl-vinyl)-4-methyl-phenyl]-3-cyclohexyl-propionamide] | 1000 nM | – |
| Cc1ccc(NC(=O)CCC2CCCCC2)cc1NC(=O)c1cccc(O)c1 [N-[5-(3-Cyclohexyl-propionylamino)-2-methyl-phenyl]-3-hydroxy-benzamide] | 2000 nM | – |
| Cc1ccc(NC(=O)CCC2CCCCC2)cc1NC(=O)c1ccc(O)cc1 [N-[5-(3-Cyclohexyl-propionylamino)-2-methyl-phenyl]-4-hydroxy-benzamide] | 1700 nM | – |
| Cc1ccc(NC(=O)CCC2CCCCC2)cc1NC(=O)c1ccc(CO)cc1 [N-[5-(3-Cyclohexyl-propionylamino)-2-methyl-phenyl]-4-hydroxymethyl-benzamide] | 7600 nM | – |
| Cc1ccc(NC(=O)CCC2CCCCC2)cc1NC(=O)c1ccccc1 [N-[5-(3-Cyclohexyl-propionylamino)-2-methyl-phenyl]-benzamide] | 2000 nM | – |
| Cc1ccc(NC(=O)CCC2CCCCC2)cc1NC(=O)c1cccnc1 [N-[5-(3-Cyclohexyl-propionylamino)-2-methyl-phenyl]-nicotinamide] | 1200 nM | – |
| Cc1ccc(C(=O)CCCC2CCCCC2)cc1NC(=O)c1cccnc1 [N-[5-(4-Cyclohexyl-butyryl)-2-methyl-phenyl]-nicotinamide] | – | 2000 nM |
| Cc1ccc(NC(=O)CCCC2CCCCC2)cc1NC(=O)c1ccc(O)cc1 [N-[5-(4-Cyclohexyl-butyrylamino)-2-methyl-phenyl]-4-hydroxy-benzamide] | 4000 nM | – |
